Assay results as given in ChEMBL document CHEMBL4251564, “Development of noviomimetics that modulate molecular chaperones and manifest neuroprotective effects” (Eur J Med Chem, 2018).
Activity calls are given as the source filed them. The calls are words filed in the database; no cut-off is given here.

Legend:
Format in all cases: cell-based
[1] = organism: Rattus norvegicus; assay: Inhibition of HSP90 in rat 50B11 cells transfected with human HSPA1A promoter assessed as induction of human Hsp70 expression at 10 to 1000 nM incubated for 16 hrs by luciferase reporter gene assay
[2] = organism: Rattus norvegicus; assay: Inhibition of HSP90 in rat 50B11 cells assessed as increase in Hsp70 protein expression at 0.03 to 3 uM after 24 hrs by immunoblot assay
Method in brief: (§1)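 Nontransfected 50B11 cells exposed 24 h to compound, with DMSO as negative control. Hsp70 detected by immunoblot; densitometry reports fold induction over DMSO. Mean ±SEM, n >2.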

[3] = organism: Rattus norvegicus; assay: Inhibition of HSP90 in rat 50B11 cells assessed as increase in Hsp70 protein expression at 1 uM after 24 hrs by immunoblot assay; method in brief: as §1
[4] = organism: Rattus norvegicus; assay: Inhibition of HSP90 in rat 50B11 cells assessed as improvement in mitochondrial bioenergetics by measuring suppression of H2O2-induced reduction in oxygen consumption rate at 1 uM after 24 hrs by XF96 extracellular flux analyzer based method
Method in brief: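 50B11 cells seeded in high-glucose DMEM with 10% FBS; after 12 h switched to high-glucose DMEM with 1% FBS plus 1.0 μM compound or DMSO for 24 h, then stressed with 0.5 mM H2O2 for 2 h. Intact-cell OCR and ECAR read on XF96 extracellular flux analyzer; maximal respiratory capacity from FCCP response; significance versus H2O2 alone, p<0.05.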

[5] = organism: Rattus norvegicus; assay: Inhibition of HSP90 in rat 50B11 cells assessed as decrease in c-jun protein expression at 1 uM incubated for 24 hrs followed by 10% FBS exposure for 2 hrs by Western blot analysis
Method in brief: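 50B11 cells held in serum-free medium 24 h to arrest cycle and lower c-Jun, then given vehicle or 1.0 μM compound for 24 h; c-Jun induced by 10% FBS medium for 2 h. Lysates immunoblotted for c-Jun with actin control; densitometry gives fold change normalized to serum-free-then-serum control. Mean ±SEM, n >2.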

For `CC(=O)NCCc1ccc(OC2CCC(OCc3ccc4ccccc4c3)CC2)cc1-c1cccc(F)c1` (configuration not stated), the inhibition [1] was “Active”.

`CC(=O)NCCc1ccc(OC2CCC(OCc3ccccc3C)CC2)c(O)c1-c1cccc(F)c1` (configuration not stated) was tested, and the inhibition [2] was “Active”.

With `COc1cc(OC2CCC(OCc3ccccc3C)CC2)cc(-c2cccc(F)c2)c1CCNC(C)=O` (configuration not stated) the inhibition [2] was “Active”.

For `CC(=O)NCCc1cc(C)c(OC2CCC(OCc3ccccc3)CC2)cc1-c1cccc(F)c1` (configuration not stated), the inhibition [2] was “inactive”.

For `CC(=O)NCCc1ccc(OC2CCC(OCc3ccc(Cl)cc3)CC2)cc1-c1cccc(F)c1` (configuration not stated), the inhibition [3] was “inactive” and the inhibition [1] was “Active”.

With `COc1ccccc1COc1ccc2cc(NC(C)=O)c(=O)oc2c1C` the inhibition [1] was “inactive”.

With `COc1cc(OC2CCC(OCc3ccccc3)CC2)cc(-c2cccc(F)c2)c1CCNC(C)=O` (configuration not stated) the inhibition [2] was “Active”.

In the case of `CC(=O)NCCc1ccc(OC2CCC(OCc3ccc(C(C)(C)C)cc3)CC2)cc1-c1cccc(F)c1` (configuration not stated), the inhibition [1] is reported as “Active”.

In the case of `CC(=O)NCCc1ccc(OC2CCC(OCc3ccc(Cl)cc3Br)CC2)cc1-c1cccc(F)c1` (configuration not stated), the inhibition [1] is reported as “Active”.

With `COc1ccccc1COC1CCC(Oc2cc(OC)c(CCNC(C)=O)c(-c3cccc(F)c3)c2)CC1` (configuration not stated) the inhibition [2] was “Active”.

In the case of `COc1ccc(COC2CCC(Oc3ccc(CCNC(C)=O)c(-c4cccc(F)c4)c3)CC2)cc1` (configuration not stated), the inhibition [1] is reported as “Active”.

With `CC(=O)NCCc1ccc(OC2CCC(OCc3cccc(Cl)c3)CC2)cc1-c1cccc(F)c1` (configuration not stated) the inhibition [1] was “Active”.

For `CC(=O)NCCc1c(O)cc(OC2CCC(OCc3ccc(Br)cc3)CC2)cc1-c1cccc(F)c1` (configuration not stated), the inhibition [2] was “Active”.

`CC(=O)NCCc1ccc(OC2CCC(OCc3ccccc3F)CC2)cc1-c1cccc(F)c1` (configuration not stated) was tested, and the inhibition [1] was “Active”.

In the case of `COc1cccc(COC2CCC(Oc3ccc(CCNC(C)=O)c(-c4cccc(F)c4)c3)CC2)c1` (configuration not stated), the inhibition [1] is reported as “Active”.

With `CC(=O)NCCc1cc(C)c(OC2CCC(OCc3ccccc3C)CC2)cc1-c1cccc(F)c1` (configuration not stated) the inhibition [2] was “inactive”.

`CC(=O)NCCc1ccc(OC2CCC(OCc3ccccc3Br)CC2)cc1-c1cccc(F)c1` (configuration not stated) was tested, and the inhibition [3] was “Active” and the inhibition [1] was “Active”.

With `COc1ccccc1COC1CCC(Oc2ccc(CCNC(C)=O)c(-c3cccc(F)c3)c2)CC1` (configuration not stated) the inhibition [3] was “Active”.

With `CC(=O)NCCc1ccc(OC2CCC(OCc3ccc(Br)cc3)CC2)cc1-c1cccc(F)c1` (configuration not stated) the inhibition [1] was “Active”.

For `CO[C@@H]1[C@@H](O)[C@@H](O)[C@H](Oc2cc(-c3cccc(F)c3)c(CCNC(C)=O)cc2C)OC1(C)C`, the inhibition [2] was “Active”.

For `COc1cc(C)ccc1COC1CCC(Oc2ccc(CCNC(C)=O)c(-c3cccc(F)c3)c2)CC1` (configuration not stated), the inhibition [1] was “Active”.

In the case of `CC(=O)Nc1cc2ccc(OCc3ccc(Cl)cc3)c(C)c2oc1=O`, the inhibition [1] is reported as “inactive”.

`CO[C@@H]1[C@@H](O)[C@@H](O)[C@H](Oc2ccc(CCNC(C)=O)c(-c3cccc(F)c3)c2)OC1(C)C` was tested, and the inhibition [2] was “Active” and the inhibition [4] was “Active”.

For `CC(=O)NCCc1c(O)cc(OC2CCC(OCc3ccc(Cl)cc3)CC2)cc1-c1cccc(F)c1` (configuration not stated), the inhibition [2] was “Active”.

In the case of `CC(=O)NCCc1cc(C)c(OC2CCC(OCc3ccc(Br)cc3)CC2)cc1-c1cccc(F)c1` (configuration not stated), the inhibition [2] is reported as “inactive”.

In the case of `CC(=O)NCCc1ccc(OC2CCC(OCc3ccccc3)CC2)cc1-c1cccc(F)c1` (configuration not stated), the inhibition [4] is reported as “Active” and the inhibition [1] is reported as “Active”.

For `CC(=O)NCCc1c(O)cc(OC2CCC(OCc3ccccc3C)CC2)cc1-c1cccc(F)c1` (configuration not stated), the inhibition [2] was “Active”.

With `CC(=O)NCCc1ccc(OC2CCC(OCc3ccc(F)cc3)CC2)cc1-c1cccc(F)c1` (configuration not stated) the inhibition [1] was “Active”.

`CC(=O)NCCc1ccc(OC2CCC(OCc3ccccc3Cl)CC2)cc1-c1cccc(F)c1` (configuration not stated) was tested, and the inhibition [3] was “Active” and the inhibition [1] was “Active”.

In the case of `COc1ccccc1COC1CCC(Oc2cc(O)c(CCNC(C)=O)c(-c3cccc(F)c3)c2)CC1` (configuration not stated), the inhibition [5] is reported as “Active” and the inhibition [2] is reported as “Active”.

`COc1cc(Cl)ccc1COC1CCC(Oc2ccc(CCNC(C)=O)c(-c3cccc(F)c3)c2)CC1` (configuration not stated) was tested, and the inhibition [3] was “inactive” and the inhibition [1] was “Active”.

In the case of `COc1cc(O[C@@H]2OC(C)(C)[C@H](OC)[C@@H](O)[C@H]2O)cc(-c2cccc(F)c2)c1CCNC(C)=O`, the inhibition [5] is reported as “Active”.

With `CC(=O)Nc1cc2ccc(OCc3ccccc3Br)c(C)c2oc1=O` the inhibition [1] was “inactive”.

`CC(=O)NCCc1ccc(OC2CCC(OCc3ccccc3C)CC2)cc1-c1cccc(F)c1` (configuration not stated) was tested, and the inhibition [1] was “Active”.

In the case of `CC(=O)NCCc1ccc(OC2CCC(OCc3ccc(C)cc3)CC2)cc1-c1cccc(F)c1` (configuration not stated), the inhibition [1] is reported as “Active”.

With `CC(=O)Nc1cc2ccc(OCc3ccccc3)c(C)c2oc1=O` the inhibition [1] was “inactive”.

In the case of `CC(=O)NCCc1ccc(OC2CCC(OCc3ccc(C(F)(F)F)cc3)CC2)cc1-c1cccc(F)c1` (configuration not stated), the inhibition [3] is reported as “inactive” and the inhibition [1] is reported as “Active”.

`COc1ccccc1COC1CCC(Oc2cc(-c3cccc(F)c3)c(CCNC(C)=O)cc2C)CC1` (configuration not stated) was tested, and the inhibition [2] was “inactive”.

With `CC(=O)NCCc1ccc(OC2CCC(OCc3ccc(Cl)cc3)CC2)c(O)c1-c1cccc(F)c1` (configuration not stated) the inhibition [2] was “Active”.

In the case of `CC(=O)NCCc1ccc(O)cc1-c1cccc(F)c1`, the inhibition [1] is reported as “inactive”.

`CC(=O)NCCc1c(O)cc(OC2CCC(OCc3ccccc3)CC2)cc1-c1cccc(F)c1` (configuration not stated) was tested, and the inhibition [5] was “Active” and the inhibition [2] was “Active”.

In the case of `CC(=O)NCCc1ccc(OC2C=CC(OCc3ccc(Cl)cc3)CC2)cc1-c1cccc(F)c1` (configuration not stated), the inhibition [3] is reported as “Active” and the inhibition [1] is reported as “Active”.

With `CC(=O)NCCc1ccc(OC2CCC(OCc3ccc(Cl)cc3)[C@@H](O)[C@H]2O)cc1-c1cccc(F)c1` (some centres not stated) the inhibition [3] was “Active” and the inhibition [1] was “Active”.

For `CC(=O)Nc1cc2ccc(O)c(C)c2oc1=O`, the inhibition [1] was “inactive”.

With `CC(=O)NCCc1ccc(OC2CCC(OCc3ccc(Br)cc3)CC2)c(O)c1-c1cccc(F)c1` (configuration not stated) the inhibition [5] was “Active” and the inhibition [2] was “Active”.

In the case of `COc1cc(OC2CCC(OCc3ccc(Br)cc3)CC2)cc(-c2cccc(F)c2)c1CCNC(C)=O` (configuration not stated), the inhibition [5] is reported as “Active” and the inhibition [2] is reported as “Active”.

`CC(=O)NCCc1ccc(OC2CCC(OCc3c(Cl)cccc3Cl)CC2)cc1-c1cccc(F)c1` (configuration not stated) was tested, and the inhibition [3] was “inactive” and the inhibition [1] was “Active”.

`COc1ccccc1COC1CCC(Oc2ccc(CCNC(C)=O)c(-c3cccc(F)c3)c2O)CC1` (configuration not stated) was tested, and the inhibition [2] was “Active”.

`CO[C@@H]1[C@@H](O)[C@@H](O)[C@H](Oc2cc(O)c(CCNC(C)=O)c(-c3cccc(F)c3)c2)OC1(C)C` was tested, and the inhibition [5] was “Active”.

In the case of `COc1cc(OC2CCC(OCc3ccc(Cl)cc3)CC2)cc(-c2cccc(F)c2)c1CCNC(C)=O` (configuration not stated), the inhibition [5] is reported as “Active”, the inhibition [2] is reported as “Active” and the inhibition [4] is reported as “Active”.

For `CC(=O)NCCc1ccc(OC2CCC(OCc3ccccc3)CC2)c(O)c1-c1cccc(F)c1` (configuration not stated), the inhibition [2] was “Active”.
